Test results taken from ChEMBL document CHEMBL3351868, “Structure-affinity relationships and pharmacological characterization of new alkyl-resorcinol cannabinoid receptor ligands: Identification of a dual cannabinoid receptor/TRPA1 channel agonist” (Bioorg Med Chem, 2014).

Columns and labels:
[1] = target: Cannabinoid receptor 1 (Homo sapiens, UniProt P21554); assay: Displacement of [3H]CP-55,940 from human recombinant CB1 receptor expressed in HEK293 cell membranes
[2] = target: T1, Cannabinoid receptor 2 (Homo sapiens, UniProt P34972); assay: Displacement of [3H]CP-55,940 from human recombinant CB2 receptor expressed in HEK293 cell membranes
[3] = organism: Homo sapiens; assay: Selectivity index, ratio of Ki for human recombinant CB1 receptor to Ki for human recombinant CB2 receptor
[4] = organism: Homo sapiens; assay: Selectivity index, ratio of Ki for human recombinant CB2 receptor to Ki for human recombinant CB1 receptor
[5] = target: T2, Fatty-acid amide hydrolase 1 (Rattus norvegicus, UniProt P97612); assay: Inhibition of FAAH in rat brain membranes assessed as reduction in [14C] anandamide hydrolysis by scintillation counting method; format: cell membranes, Membrane
T2 sequence (P97612 whole entry): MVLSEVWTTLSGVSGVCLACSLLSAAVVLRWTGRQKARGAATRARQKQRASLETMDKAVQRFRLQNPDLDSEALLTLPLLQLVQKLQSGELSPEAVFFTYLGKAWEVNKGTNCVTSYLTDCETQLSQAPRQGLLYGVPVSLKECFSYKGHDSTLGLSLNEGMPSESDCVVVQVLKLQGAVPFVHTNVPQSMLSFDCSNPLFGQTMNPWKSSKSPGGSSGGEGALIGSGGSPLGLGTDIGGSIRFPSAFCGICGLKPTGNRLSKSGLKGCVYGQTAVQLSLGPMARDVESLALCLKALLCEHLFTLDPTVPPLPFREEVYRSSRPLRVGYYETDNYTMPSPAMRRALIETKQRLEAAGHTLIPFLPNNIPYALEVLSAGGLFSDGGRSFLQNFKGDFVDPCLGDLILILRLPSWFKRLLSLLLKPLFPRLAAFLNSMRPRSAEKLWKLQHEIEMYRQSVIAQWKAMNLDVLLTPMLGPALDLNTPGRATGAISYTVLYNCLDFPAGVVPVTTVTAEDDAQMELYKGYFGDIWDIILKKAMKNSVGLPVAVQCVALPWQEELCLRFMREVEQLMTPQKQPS

[6] = system: COS-7; assay: Inhibition of MGL in African green monkey COS7 cells cytosolic fraction assessed as reduction in 2-arachidonoyl-[3H]-glycerol hydrolysis at 10 uM by scintillation counting method; format: cell-based; conditions: Chlorocebus aethiops
[7] = Inhibition of MGL in African green monkey COS7 cells cytosolic fraction assessed as reduction in 2-arachidonoyl-[3H]-glycerol hydrolysis by scintillation counting method; format: cell-based, Chlorocebus aethiops; conditions: cos-7
[8] = target: T3, Fatty-acid amide hydrolase 1 (Rattus norvegicus) (UniProt P97612); assay: Inhibition of FAAH in rat brain membranes assessed as reduction in [14C] anandamide hydrolysis at 10 uM by scintillation counting method; format: cell membranes; conditions: Membrane
T3 sequence (whole entry): T2 sequence (P97612 whole entry)

[9] = system: COS-7; assay: Inhibition of MGL in African green monkey COS7 cells cytosolic fraction assessed as reduction in 2-arachidonoyl-[3H]-glycerol hydrolysis at 50 uM by scintillation counting method; format: cell-based; conditions: Chlorocebus aethiops
[10] = target: T1, Cannabinoid receptor 2; assay: Agonist activity at human recombinant CB2 receptor expressed in CHO cell membranes by [35S]GTPgammaS binding assay; format: functional
Procedure, shortened: (§1)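 Membranes from CHO cells stably expressing human CB1 or CB2, 50 µg protein per well, in Tris buffer with 100 mM NaCl, 5 mM MgCl2, 1 mM DTT, 1 mM EDTA, 0.1% BSA, pH 7.4. Incubated 60 min at 30°C with 0.1 nM [35S]GTPγS, 30 µM GDP and compound in DMSO. Nonspecific binding defined with 30 µM GTPγS. Filtration and scintillation counting. Percent change relative to DMSO control, n=6. EC50/Emax from sigmoidal fit.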

[11] = target: T1, Cannabinoid receptor 2; assay: Agonist activity at human recombinant CB2 receptor expressed in CHO cell membranes assessed as stimulation of [35S]GTPgammaS binding relative to basal level; format: functional; procedure, shortened: as §1

Cannabinoid receptor 1, sequence (P21554 whole entry): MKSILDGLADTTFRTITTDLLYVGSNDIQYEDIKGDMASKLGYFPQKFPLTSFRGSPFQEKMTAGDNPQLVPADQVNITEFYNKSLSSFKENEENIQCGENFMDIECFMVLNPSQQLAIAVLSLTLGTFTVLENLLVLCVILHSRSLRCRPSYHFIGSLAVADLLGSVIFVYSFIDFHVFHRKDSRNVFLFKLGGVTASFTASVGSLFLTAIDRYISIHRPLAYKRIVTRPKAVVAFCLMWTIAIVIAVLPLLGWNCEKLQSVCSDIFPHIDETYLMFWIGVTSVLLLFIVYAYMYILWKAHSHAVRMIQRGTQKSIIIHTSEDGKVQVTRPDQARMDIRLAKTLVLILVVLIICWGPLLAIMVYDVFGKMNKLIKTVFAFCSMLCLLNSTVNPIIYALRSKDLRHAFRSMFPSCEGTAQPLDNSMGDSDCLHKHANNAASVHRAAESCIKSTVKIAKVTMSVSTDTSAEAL
T1 sequence (P34972 whole entry): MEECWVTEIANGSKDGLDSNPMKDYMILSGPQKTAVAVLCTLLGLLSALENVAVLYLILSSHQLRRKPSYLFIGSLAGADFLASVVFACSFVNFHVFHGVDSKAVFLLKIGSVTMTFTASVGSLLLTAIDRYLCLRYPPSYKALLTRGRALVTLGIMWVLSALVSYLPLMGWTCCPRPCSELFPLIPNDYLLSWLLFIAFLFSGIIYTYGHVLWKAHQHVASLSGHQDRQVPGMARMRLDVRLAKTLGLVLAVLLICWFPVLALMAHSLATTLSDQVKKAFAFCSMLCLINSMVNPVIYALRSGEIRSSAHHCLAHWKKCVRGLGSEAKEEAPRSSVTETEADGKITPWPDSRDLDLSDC

Structure (SMILES)	Ki [1]	Ki [2]	Ratio Ki [3]	Ratio Ki [4]	also measured
CCCCCCc1ccc(OCCCCCCCCCCC(=O)NC(CO)CO)cc1O	> 10000 nM	> 10000 nM			
C=CCNC(=O)CCCCCCCCCCOc1cc(O)cc(CCCCC)c1	136 nM	16.4 nM	8.31	0.12	
CCCCCc1cc(O)cc(OCCCCCCCCCCC(=O)NC(CO)CO)c1	> 10000 nM	540 nM	> 18.5	< 0.05	
CCCCCCC(C)(C)c1cc(O)cc(OCCCCCCCC(=O)NCC(F)(F)F)c1	397 nM	27.9 nM	14.2	0.07	
CCCCCCc1c(O)cccc1OCCCCCCCCCCC(=O)NC12CC3CC(CC(C3)C1)C2	> 10000 nM	> 10000 nM			
CCCCCc1cc(O)cc(OCCCCCCCCCCC(=O)NN(C)C)c1	845 nM	183 nM	4.63	0.22	IC50 [5]: > 10000 nM; Imax [6]: 42.9%; IC50 [7]: > 10000 nM; Imax [8]: 28.2%
CCCCCCC(C)(C)c1cc(O)cc(OCCCCCCCC(=O)NC(CO)CO)c1	178 nM	815 nM	0.22	4.6	
CCCCCCc1ccc(OCCCCCCCCCCCNC(=O)C2CC2)cc1O	> 10000 nM	> 10000 nM			
CCCCCc1cc(O)cc(OCCCCCCCCCCC(=O)NN2CCCCC2)c1	1780 nM	678 nM	2.63	0.38	IC50 [5]: > 10000 nM; Imax [6]: 41.6%; IC50 [7]: > 10000 nM; Imax [8]: 41%
CCCCCCc1ccc(O)cc1OCCCCCCCCCCC(=O)NC(CO)CO	> 10000 nM	2370 nM	> 4.22	< 0.24	
CCCCCCc1ccc(OCCCCCCCCCCC(=O)NC23CC4CC(CC(C4)C2)C3)cc1O	> 10000 nM	> 10000 nM			
CCCCCc1cc(O)cc(OCCCCCCCCCCCNC2CC2)c1	2080 nM	1890 nM	1.1	0.91	
CCCCCc1cc(O)cc(OCCCCCCCCCCC(=O)NCC(F)(F)F)c1	438 nM	96.3 nM	4.55	0.22	
CCCCCCC(C)(C)c1cc(O)cc(OCCCCCCCCCCCN2C(=O)c3ccccc3C2=O)c1					Imax [9]: 14.4%; IC50 [7]: > 50000 nM
CCCCCCc1ccc(OCCCCCCCCCCCN2C(=O)c3ccccc3C2=O)cc1O					Imax [9]: 14.3%; IC50 [7]: > 50000 nM
CCCCCCC(C)(C)c1cc(O)cc(OCCCCCCCC(=O)NC23CC4CC(CC(C4)C2)C3)c1	> 10000 nM	> 10000 nM			
CCCCCc1cc(O)cc(OCCCCCCCCCCC(=O)NC23CC4CC(CC(C4)C2)C3)c1	> 10000 nM	> 10000 nM			
CCCCCc1cc(O)cc(OCCCCCCCCCCC(=O)Nc2ccccc2)c1	> 10000 nM	128 nM	> 78.2	< 0.01	EC50 [10]: 701 nM; Emax [11]: -14.4%
CCCCCCC(C)(C)c1cc(O)cc(OCCCCCCCCCCCNC(=O)C2CC2)c1	2070 nM	650 nM	3.18	0.31	
